Data: ChEMBL document CHEMBL1132716, “Agonist selectivity of mGluR1 and mGluR2 metabotropic receptors: a different environment but similar recognition of an extended glutamate conformation” (J Med Chem, 1999)
The source made the active and inactive calls. The rule behind the calls is not given here.

Key:
[1] = biological target: Metabotropic glutamate receptor 2 (Rattus norvegicus) (UniProt P31421); test: Ratio between EC50 of compound and glutamate measured against Metabotropic glutamate receptor 2; assay type: functional
Outline: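 mGluR2 (rat, transient in HEK 293 cells with co-expressed Gqi9 chimera) inositol phosphate formation; EC50 from Hill fits of at least eight concentrations over 3 orders of magnitude, reported as ratio to the glutamate EC50 determined under the same conditions.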

[2] = biological target: Metabotropic glutamate receptor 1 (Rattus norvegicus) (UniProt P23385); test: Ratio between EC50 of compound and glutamate measured against metabotropic glutamate receptor 1; assay type: functional
Outline: (§1)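 mGluR1a (rat, transient in LLC-PK1 or HEK 293 cells) inositol phosphate formation; EC50 from Hill fits of at least eight-point curves over 3 log units, expressed as ratio of compound EC50 to glutamate EC50 measured in the same assay.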

[3] = biological target: T1, Metabotropic glutamate receptor 1 (Rattus norvegicus, UniProt P23385); test: Inhibitory activity against Metabotropic glutamate receptor 1 in the rat LLC-PK1/HEK 293 cells.; assay type: cell-based, HEK293
Outline: (§2)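 Rat mGluR1a transiently expressed in LLC-PK1 or HEK 293 cells; receptor activity read as agonist-induced inositol phosphate formation. At least eight agonist concentrations spanning 3 orders of magnitude gave full dose-response curves, fitted to a Hill equation for maximal effect, EC50 (or IC50) and Hill coefficient.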

[4] = biological target: Metabotropic glutamate receptor 2 (Rattus norvegicus, UniProt P31421); test: Inhibitory activity against Metabotropic glutamate receptor 2 in the rat HEK 293 cells.; assay type: cell-based, HEK293
Outline: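 Rat mGluR2 transiently expressed in HEK 293 cells, cotransfected with chimeric G-protein Gqi9 so the receptor couples to PLC; activity read as agonist-induced inositol phosphate formation. At least eight concentrations over 3 orders of magnitude gave full dose-response curves, Hill-equation fit giving maximal effect, EC50 (or IC50) and Hill coefficient.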

[5] = biological target: Metabotropic glutamate receptor 1 (Rattus norvegicus) (UniProt P23385); test: Ratio between the measured EC50 and the glutamate EC50 measured against Metabotropic glutamate receptor 1; No effect; assay type: functional; outline: as §1
[6] = biological target: T1, Metabotropic glutamate receptor 1; test: Inhibitory activity against Metabotropic glutamate receptor 1 in the rat LLC-PK1/HEK 293 cells; assay type: cell-based, HEK293; outline: as §2
[7] = biological target: T1, Metabotropic glutamate receptor 1; test: Inhibitory activity against Metabotropic glutamate receptor 1 in the rat LLC-PK1/HEK 293 cells.; No effect; assay type: cell-based; settings: hek293; outline: as §2
[8] = biological target: Metabotropic glutamate receptor 2 (Homo sapiens, UniProt Q14416); test: Inhibitory activity against human Metabotropic glutamate receptor 2
Chain of Metabotropic glutamate receptor 2 (Homo sapiens, UniProt Q14416) (Q14416 whole entry): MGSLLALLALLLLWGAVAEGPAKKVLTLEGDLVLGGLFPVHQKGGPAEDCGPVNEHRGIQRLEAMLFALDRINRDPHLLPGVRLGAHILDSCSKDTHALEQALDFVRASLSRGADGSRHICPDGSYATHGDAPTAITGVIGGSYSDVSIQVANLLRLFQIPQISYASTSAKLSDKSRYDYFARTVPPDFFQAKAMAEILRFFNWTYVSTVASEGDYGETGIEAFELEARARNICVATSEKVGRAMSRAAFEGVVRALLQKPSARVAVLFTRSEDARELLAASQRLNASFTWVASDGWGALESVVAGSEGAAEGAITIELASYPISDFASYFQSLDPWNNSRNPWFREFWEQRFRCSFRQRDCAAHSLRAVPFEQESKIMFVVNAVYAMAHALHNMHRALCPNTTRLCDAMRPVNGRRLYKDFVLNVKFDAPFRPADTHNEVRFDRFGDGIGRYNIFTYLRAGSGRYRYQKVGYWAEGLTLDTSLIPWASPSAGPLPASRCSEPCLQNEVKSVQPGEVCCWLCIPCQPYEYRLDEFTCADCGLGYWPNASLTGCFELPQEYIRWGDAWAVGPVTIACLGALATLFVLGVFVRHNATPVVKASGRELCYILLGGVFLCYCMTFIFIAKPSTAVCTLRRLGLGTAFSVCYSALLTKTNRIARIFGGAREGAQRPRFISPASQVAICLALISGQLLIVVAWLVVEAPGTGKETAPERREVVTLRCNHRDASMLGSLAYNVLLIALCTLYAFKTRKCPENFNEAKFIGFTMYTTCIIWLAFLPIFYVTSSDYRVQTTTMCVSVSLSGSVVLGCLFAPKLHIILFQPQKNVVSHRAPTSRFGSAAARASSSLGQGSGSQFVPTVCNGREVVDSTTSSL

T1 sequence (P23385 whole entry): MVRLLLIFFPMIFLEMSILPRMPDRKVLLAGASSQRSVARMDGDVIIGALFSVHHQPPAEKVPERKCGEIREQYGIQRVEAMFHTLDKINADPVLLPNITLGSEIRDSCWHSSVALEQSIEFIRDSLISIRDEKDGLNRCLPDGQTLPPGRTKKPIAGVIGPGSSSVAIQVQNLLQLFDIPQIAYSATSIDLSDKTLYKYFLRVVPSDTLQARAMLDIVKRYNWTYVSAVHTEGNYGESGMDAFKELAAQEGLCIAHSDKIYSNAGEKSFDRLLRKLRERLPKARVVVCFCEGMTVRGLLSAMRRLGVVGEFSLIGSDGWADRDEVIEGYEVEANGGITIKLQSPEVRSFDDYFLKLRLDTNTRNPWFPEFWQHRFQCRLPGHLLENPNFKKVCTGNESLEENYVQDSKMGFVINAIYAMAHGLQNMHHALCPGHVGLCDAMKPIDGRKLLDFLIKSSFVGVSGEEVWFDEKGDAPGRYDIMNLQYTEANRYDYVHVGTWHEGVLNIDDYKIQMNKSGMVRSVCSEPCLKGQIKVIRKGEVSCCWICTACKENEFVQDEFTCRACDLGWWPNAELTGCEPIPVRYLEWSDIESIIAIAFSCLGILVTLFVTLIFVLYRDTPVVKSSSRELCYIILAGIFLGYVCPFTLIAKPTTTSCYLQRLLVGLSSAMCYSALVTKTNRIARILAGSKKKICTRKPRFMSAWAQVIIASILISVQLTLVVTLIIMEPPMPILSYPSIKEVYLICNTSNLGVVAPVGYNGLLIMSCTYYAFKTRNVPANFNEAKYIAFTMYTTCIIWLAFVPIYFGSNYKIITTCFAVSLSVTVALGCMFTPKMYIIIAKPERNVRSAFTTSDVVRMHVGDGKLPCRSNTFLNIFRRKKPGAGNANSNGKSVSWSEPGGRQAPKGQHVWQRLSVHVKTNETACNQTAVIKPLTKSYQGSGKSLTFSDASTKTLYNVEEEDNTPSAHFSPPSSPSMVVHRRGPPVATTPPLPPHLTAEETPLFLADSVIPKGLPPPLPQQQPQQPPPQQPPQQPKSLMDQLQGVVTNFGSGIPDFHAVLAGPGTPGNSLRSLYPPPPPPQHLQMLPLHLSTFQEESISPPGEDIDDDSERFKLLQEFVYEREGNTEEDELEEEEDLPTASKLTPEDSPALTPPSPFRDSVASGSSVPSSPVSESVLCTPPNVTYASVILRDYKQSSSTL
Chain of Metabotropic glutamate receptor 2 (Rattus norvegicus, UniProt P31421) (P31421 whole entry): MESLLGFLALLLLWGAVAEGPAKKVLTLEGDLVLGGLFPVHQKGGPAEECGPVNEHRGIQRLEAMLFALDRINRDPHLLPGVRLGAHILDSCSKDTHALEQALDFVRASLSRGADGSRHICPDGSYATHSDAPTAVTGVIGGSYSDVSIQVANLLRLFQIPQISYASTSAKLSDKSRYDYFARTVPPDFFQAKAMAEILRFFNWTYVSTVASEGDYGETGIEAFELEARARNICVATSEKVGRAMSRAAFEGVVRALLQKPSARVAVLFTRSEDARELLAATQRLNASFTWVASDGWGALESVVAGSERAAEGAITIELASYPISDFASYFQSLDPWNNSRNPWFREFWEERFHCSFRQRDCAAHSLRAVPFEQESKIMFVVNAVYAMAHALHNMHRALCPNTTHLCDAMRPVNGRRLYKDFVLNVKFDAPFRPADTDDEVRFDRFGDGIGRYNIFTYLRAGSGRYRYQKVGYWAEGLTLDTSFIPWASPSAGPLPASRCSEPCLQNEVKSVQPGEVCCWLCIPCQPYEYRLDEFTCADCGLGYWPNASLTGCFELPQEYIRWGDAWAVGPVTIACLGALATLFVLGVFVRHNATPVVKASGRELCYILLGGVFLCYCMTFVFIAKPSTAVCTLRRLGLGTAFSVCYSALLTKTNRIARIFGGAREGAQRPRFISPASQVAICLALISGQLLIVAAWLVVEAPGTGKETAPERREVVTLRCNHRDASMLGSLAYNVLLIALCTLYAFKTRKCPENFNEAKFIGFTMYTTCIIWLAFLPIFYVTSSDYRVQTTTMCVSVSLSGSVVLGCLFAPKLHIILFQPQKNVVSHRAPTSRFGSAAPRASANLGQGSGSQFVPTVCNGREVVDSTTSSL
Chain of Metabotropic glutamate receptor 2 (Rattus norvegicus) (P31421 19-872 limits assumed): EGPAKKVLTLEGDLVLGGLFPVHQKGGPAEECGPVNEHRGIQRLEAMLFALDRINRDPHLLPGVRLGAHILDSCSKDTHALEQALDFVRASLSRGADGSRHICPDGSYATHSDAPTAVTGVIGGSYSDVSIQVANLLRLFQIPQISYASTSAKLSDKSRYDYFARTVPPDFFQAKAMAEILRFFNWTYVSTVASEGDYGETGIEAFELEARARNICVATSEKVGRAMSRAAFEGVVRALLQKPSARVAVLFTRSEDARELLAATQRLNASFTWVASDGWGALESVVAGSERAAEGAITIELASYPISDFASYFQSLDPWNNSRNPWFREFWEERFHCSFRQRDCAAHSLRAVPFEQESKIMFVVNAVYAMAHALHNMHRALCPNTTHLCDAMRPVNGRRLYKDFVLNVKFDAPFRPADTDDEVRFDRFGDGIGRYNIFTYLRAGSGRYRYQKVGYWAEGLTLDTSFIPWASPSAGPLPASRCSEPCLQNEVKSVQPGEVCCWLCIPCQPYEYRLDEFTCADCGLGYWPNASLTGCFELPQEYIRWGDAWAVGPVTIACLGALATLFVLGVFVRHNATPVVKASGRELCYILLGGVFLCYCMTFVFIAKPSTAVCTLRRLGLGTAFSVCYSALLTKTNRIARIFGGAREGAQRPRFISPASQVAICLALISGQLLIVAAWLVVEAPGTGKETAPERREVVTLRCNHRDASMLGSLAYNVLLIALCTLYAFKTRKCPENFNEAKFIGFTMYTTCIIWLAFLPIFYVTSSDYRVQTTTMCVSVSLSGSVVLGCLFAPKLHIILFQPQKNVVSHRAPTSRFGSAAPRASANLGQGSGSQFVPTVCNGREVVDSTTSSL
Chain of Metabotropic glutamate receptor 1 (Rattus norvegicus) (P23385 19-1199 limits assumed): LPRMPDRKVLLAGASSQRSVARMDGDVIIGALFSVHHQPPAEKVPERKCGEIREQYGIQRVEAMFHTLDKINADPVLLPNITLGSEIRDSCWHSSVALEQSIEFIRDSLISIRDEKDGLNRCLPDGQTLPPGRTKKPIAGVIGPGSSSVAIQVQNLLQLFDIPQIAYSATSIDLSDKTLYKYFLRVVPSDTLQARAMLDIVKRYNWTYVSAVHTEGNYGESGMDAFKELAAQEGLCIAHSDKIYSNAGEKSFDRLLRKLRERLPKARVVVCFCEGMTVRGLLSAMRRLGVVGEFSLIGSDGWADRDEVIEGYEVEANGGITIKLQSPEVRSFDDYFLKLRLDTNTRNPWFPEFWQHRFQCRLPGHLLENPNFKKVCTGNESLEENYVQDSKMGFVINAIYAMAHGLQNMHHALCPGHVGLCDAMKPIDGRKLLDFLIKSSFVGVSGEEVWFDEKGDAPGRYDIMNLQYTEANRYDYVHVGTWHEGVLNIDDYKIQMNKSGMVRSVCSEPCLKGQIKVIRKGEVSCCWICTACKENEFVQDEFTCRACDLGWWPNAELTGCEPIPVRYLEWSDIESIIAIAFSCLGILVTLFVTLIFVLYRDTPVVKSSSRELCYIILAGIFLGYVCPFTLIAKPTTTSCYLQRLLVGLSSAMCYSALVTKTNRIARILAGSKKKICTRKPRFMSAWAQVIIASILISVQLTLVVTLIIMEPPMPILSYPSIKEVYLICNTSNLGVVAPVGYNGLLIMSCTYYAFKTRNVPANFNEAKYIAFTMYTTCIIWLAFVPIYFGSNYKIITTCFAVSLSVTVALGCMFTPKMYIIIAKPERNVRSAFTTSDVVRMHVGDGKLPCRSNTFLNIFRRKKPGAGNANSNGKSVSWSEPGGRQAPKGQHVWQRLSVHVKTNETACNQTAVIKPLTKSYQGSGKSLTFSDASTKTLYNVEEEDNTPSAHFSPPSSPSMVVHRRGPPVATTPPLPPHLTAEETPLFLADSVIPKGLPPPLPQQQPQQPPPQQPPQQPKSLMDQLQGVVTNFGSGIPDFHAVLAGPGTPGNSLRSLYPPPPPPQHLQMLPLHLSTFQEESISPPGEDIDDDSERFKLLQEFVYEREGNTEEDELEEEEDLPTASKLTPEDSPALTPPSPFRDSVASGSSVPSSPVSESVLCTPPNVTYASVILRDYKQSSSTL

Compound	EC50 ratio [1]	EC50 ratio [2]	other results
CC(CC(N)C(=O)O)C(=O)O (racemic)	0.53	0.65	
N[C@@]1(C(=O)O)CC[C@H]2[C@H](C(=O)O)[C@H]21	0.004		IC50 [3]: 458 µM
N[C@H](C(=O)O)c1cccc(O)c1	> 80	7.8	
CC(N)(CCC(=O)O)C(=O)O (racemic)	> 80		
C[C@@](N)(C(=O)O)[C@H]1C[C@@H]1C(=O)O			IC50 [4]: 77 µM; EC50 ratio [5]: inactive
N[C@H](C(=O)O)C12CC(C(=O)O)(C1)C2	> 60		IC50 [4]: > 300 µM; IC50 [3]: 25 µM
N[C@@]1(C(=O)O)CN[C@@H](C(=O)O)C1	0.4	> 80	
N[C@H](C(=O)O)C1[C@@H](C(=O)O)[C@@H]1C(=O)O (stereo partly specified)	0.03		IC50 [3]: 389 µM
N[C@H](C(=O)O)c1cc(O)cc(O)c1		0.53	
C[C@H](C[C@@H](N)C(=O)O)C(=O)O	1.1	4.9	
NC1(C(=O)O)CC2CC1C2C(=O)O (stereo in doubt; 12)	1.1	0.32	
N[C@@H](CCC(=O)O)C(=O)O	1	1	
N[C@@]1(C(=O)O)CC[C@H](C(=O)O)C1	1.2	> 25	
C[C@](N)(CCC(=O)O)C(=O)O		> 80	
N[C@H](C(=O)O)[C@@H]1C[C@H]1C(=O)O		20	
NC1(C(=O)O)CC2CC1C2C(=O)O (stereo in doubt; 13)	186	25	
N[C@@]1(C(=O)O)CC[C@@H](C(=O)O)C1	1.6	0.75	
C=C(C[C@@H](N)C(=O)O)C(=O)O		14	
N[C@H](C(=O)O)[C@H]1C[C@@H]1C(=O)O	0.04	5	
N[C@H](C(=O)O)c1ccc(C(=O)O)c(O)c1	4		IC50 [6]: 40 µM

Compound	EC50 ratio [1]	EC50 ratio [2]	other results
N[C@]1(C(=O)O)CC[C@H](C(=O)O)C1	10	10	
N[C@]1(C(=O)O)C[C@H](C(=O)O)[C@H](C(=O)O)C1			IC50 [4]: 88 µM; IC50 [3]: 115 µM; EC50 ratio [5]: inactive
N[C@H](C(=O)O)c1cc(O)no1	25	0.91	
N[C@@H](Cn1oc(=O)[nH]c1=O)C(=O)O	> 90	0.02	
N[C@@H](C[C@H](CCCC(c1ccccc1)c1ccccc1)C(=O)O)C(=O)O			IC50 [7]: Not Active; IC50 [8]: 0.4 µM
C=C(C[C@H](N)C(=O)O)C(=O)O		0.7	
NC1(C(=O)O)CC2CCC1C2C(=O)O (stereo in doubt; 8) [listing 1 of 2 here]	> 80		
NC1(C(=O)O)CC2CC1C2C(=O)O (stereo in doubt; 14)	131	47	
C[C@@H](C[C@H](N)C(=O)O)C(=O)O	0.3	0.5	
NC1(C(=O)O)C2CCC1C(C(=O)O)C2 (stereo unspecified)	> 80	> 80	IC50 [4]: > 1000 µM; IC50 [3]: > 1000 µM
NC1(C(=O)O)CC2CCC1C2C(=O)O (stereo in doubt; 8) [listing 2 of 2 here]			IC50 [3]: 300 µM
C[C@@](N)(CCC(=O)O)C(=O)O		> 80	
C[C@H](CC(=O)O)[C@H](N)C(=O)O	12	23	
C[C@@H](CC(=O)O)[C@H](N)C(=O)O	80	13	
C=C(CC(N)C(=O)O)C(=O)O (racemic)	0.4	1.1	
N[C@@H](C[C@H](CC(c1ccccc1)c1ccccc1)C(=O)O)C(=O)O			IC50 [7]: Not Active; IC50 [8]: 3 µM
NC1(C(=O)O)CC2CCC1C2C(=O)O (stereo in doubt; 10)	> 80	> 80	
N[C@@H](CC(C(=O)O)C(=O)O)C(=O)O			IC50 [4]: 102 µM; IC50 [7]: Not Active; EC50 ratio [5]: inactive
C[C@H](C[C@H](N)C(=O)O)C(=O)O	23	4.6	
O=C(O)[C@H]1C[C@H](C(=O)O)N1	> 80	15	
